ChEMBL document CHEMBL2203146, “Search for anticonvulsant and analgesic active derivatives of dihydrofuran-2(3H)-one” (Bioorg Med Chem, 2012)
Active and inactive are the calls of the source.

Key:
Mus musculus [1] = assay: Anticonvulsant activity in albino CF1 mouse assessed as protection against maximal electroshock-induced seizures at 300 mg/kg, ip after 0.5 hr; assay type: functional, organism-based; set-up: dose 300 mg/kg
Outline: (§1)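 Male albino CF No. 1 mice (18–25 g) dosed ip at 30, 100 and 300 mg/kg in saline or 0.5% methylcellulose, tested 15, 30, 60 and 240 min after dosing. Maximal electroshock seizures elicited with 60-cycle alternating current. Scored as animals protected/animals tested, small qualitative groups.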

Mus musculus [2] = assay: Anticonvulsant activity in albino CF1 mouse assessed as protection against maximal electroshock-induced seizures at 100 mg/kg, ip after 4 hrs; assay type: functional, organism-based; set-up: dose 100 mg/kg; outline: as §1
Mus musculus [3] = assay: Neurotoxicity in albino CF1 mouse assessed as minimal motor impairment at 100 mg/kg, ip after 4 hrs by rotorod test; assay type: toxicity, organism-based; set-up: dose 100 mg/kg, route intraperitoneal; conditions: in vivo
Outline: (§2)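 Rotarod in male CF No. 1 mice after ip dosing (30, 100, 300 mg/kg; saline or 0.5% methylcellulose) at 15–240 min. Knurled plastic rod, 1-inch diameter, 6 rpm. Toxicity means failing to stay on for 1 min on three successive attempts. Recorded as toxic/tested.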

Mus musculus [4] = assay: Toxicity in albino CF1 mouse assessed as proconvulsant activity at 30 to 300 mg/kg, ip after 0.5 to 4 hrs; assay type: organism-based; set-up: route intraperitoneal; conditions: in vivo
Outline: (§3)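 CF No. 1 male mice dosed ip at 30, 100 or 300 mg/kg (saline or 0.5% methylcellulose), then given pentetrazole 85 mg/kg sc as 0.5% solution in posterior midline. Watched 30 min. Protection means no threshold seizure (single clonic spasm episode of at least 5 s). Expressed as protected/tested.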

Mus musculus [5] = assay: Anticonvulsant activity in albino CF1 mouse assessed as protection against maximal electroshock-induced seizures at 100 mg/kg, ip after 0.5 hr; assay type: functional, organism-based; set-up: dose 100 mg/kg; outline: as §1
Mus musculus [6] = assay: Anticonvulsant activity in albino CF1 mouse assessed as protection against maximal electroshock-induced seizures at 300 mg/kg, ip after 4 hrs; assay type: functional, organism-based; set-up: dose 300 mg/kg; outline: as §1
Mus musculus [7] = assay: Neurotoxicity in albino CF1 mouse assessed as minimal motor impairment at 300 mg/kg, ip after 0.5 hr by rotorod test; assay type: toxicity, organism-based; set-up: dose 300 mg/kg, route intraperitoneal; conditions: in vivo; outline: as §2
Mus musculus [8] = assay: Neurotoxicity in albino CF1 mouse assessed as minimal motor impairment at 300 mg/kg, ip after 4 hrs by rotorod test; assay type: toxicity, organism-based; set-up: dose 300 mg/kg, route intraperitoneal; conditions: in vivo; outline: as §2
Mus musculus [9] = assay: […] activity in ip dosed albino CF1 mouse assessed as inhibition of phenylbenzoquinone-induced writhing administered after 30 mins prior challenge; assay type: functional
Outline: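 Male Albino Swiss (CD-1) mice, 6-8 per dose. Compound given ip in 0.5% methylcellulose. 30 min later, 0.25 ml of 0.02% phenylbenzoquinone injected. After 5 min, writhes counted over 10 min. % effect = (vehicle mean − drug mean)/vehicle mean × 100. ED50 derived; Student's t-test.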

Mus musculus [10] = assay: Anticonvulsant activity in albino CF1 mouse assessed as protection against subcutaneous metrazol-induced seizures at 30 to 300 mg/kg, ip after 0.5 to 4 hrs; assay type: functional, organism-based; outline: as §3
Mus musculus [11] = assay: Analgesic activity in albino CF1 mouse assessed as inhibition of heat-induced paw licking or jumping behaviour administered after 30 mins prior heat challenge by hot plate method; assay type: functional
Mus musculus [12] = assay: Neurotoxicity in albino CF1 mouse assessed as minimal motor impairment at 100 mg/kg, ip after 0.5 hr by rotorod test; assay type: toxicity, organism-based; set-up: dose 100 mg/kg, route intraperitoneal; conditions: in vivo; outline: as §2
Rattus norvegicus [13] = assay: Neurotoxicity in Sprague-Dawley rat assessed as […] at 30 mg/kg, po after 2 hrs […]; assay type: toxicity, organism-based; set-up: dose 30 mg/kg, route oral; conditions: in vivo
Rattus norvegicus [14] = assay: Neurotoxicity in Sprague-Dawley rat assessed as minimal motor impairment at 30 mg/kg, po after 4 hrs by rotorod test; assay type: toxicity, organism-based; set-up: dose 30 mg/kg, route oral; conditions: in vivo
Mus musculus [15] = assay: Neurotoxicity in albino CF1 mouse assessed as minimal motor impairment at 100 mg/kg, ip after 1 hr by rotorod test; assay type: toxicity, organism-based; set-up: dose 100 mg/kg, route intraperitoneal; conditions: in vivo; outline: as §2
Rattus norvegicus [16] = assay: Neurotoxicity in Sprague-Dawley rat assessed as […] at 30 mg/kg, po after 1 hr […]; assay type: toxicity, organism-based; set-up: dose 30 mg/kg, route oral; conditions: in vivo
Mus musculus [17] = assay: Neurotoxicity in albino CF1 mouse assessed as minimal motor impairment at 100 mg/kg, ip after 0.25 hr by rotorod test; assay type: toxicity, organism-based; set-up: dose 100 mg/kg, route intraperitoneal; conditions: in vivo; outline: as §2
Rattus norvegicus [18] = assay: Anticonvulsant activity in Sprague-Dawley rat assessed as protection against maximal electroshock-induced seizures at 30 mg/kg, po after 0.25 hr; assay type: functional, organism-based; set-up: dose 30 mg/kg
Outline: (§4)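 Male Sprague-Dawley rats (100–150 g), compound given orally at 30 mg/kg, dissolved in saline or suspended in 0.5% methylcellulose. Maximal electroshock seizures elicited with 60-cycle alternating current. Result recorded as number protected/number tested at each time point.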

Rattus norvegicus [19] = assay: Anticonvulsant activity in Sprague-Dawley rat assessed as protection against maximal electroshock-induced seizures at 30 mg/kg, po after 1 hr; assay type: functional, organism-based; set-up: dose 30 mg/kg; outline: as §4
Mus musculus [20] = assay: Anticonvulsant activity in albino CF1 mouse assessed as protection against maximal electroshock-induced seizures at 100 mg/kg, ip after 0.25 hr; assay type: functional, organism-based; set-up: dose 100 mg/kg; outline: as §1
Rattus norvegicus [21] = assay: Anticonvulsant activity in Sprague-Dawley rat assessed as protection against maximal electroshock-induced seizures at 30 mg/kg, po after 4 hrs; assay type: functional, organism-based; set-up: dose 30 mg/kg; outline: as §4
Rattus norvegicus [22] = assay: Neurotoxicity in Sprague-Dawley rat assessed as […] at 30 mg/kg, po after 0.25 hr […]; assay type: toxicity, organism-based; set-up: dose 30 mg/kg, route oral; conditions: in vivo
Mus musculus [23] = assay: Anticonvulsant activity in albino CF1 mouse assessed as protection against maximal electroshock-induced seizures at 100 mg/kg, ip after 1 hr; assay type: functional, organism-based; set-up: dose 100 mg/kg; outline: as §1
Rattus norvegicus [24] = assay: Anticonvulsant activity in Sprague-Dawley rat assessed as protection against maximal electroshock-induced seizures at 30 mg/kg, po after 0.5 hr; assay type: functional, organism-based; set-up: dose 30 mg/kg; outline: as §4
Rattus norvegicus [25] = assay: Anticonvulsant activity in Sprague-Dawley rat assessed as protection against maximal electroshock-induced seizures at 30 mg/kg, po after 2 hrs; assay type: functional, organism-based; set-up: dose 30 mg/kg; outline: as §4
Rattus norvegicus [26] = assay: Neurotoxicity in Sprague-Dawley rat assessed as minimal motor impairment at 30 mg/kg, po after 0.5 hr by rotorod test; assay type: toxicity, organism-based; set-up: dose 30 mg/kg, route oral; conditions: in vivo
Mus musculus [27] = assay: Anesthetic activity in […] assessed as latency in response to thermal stimuli administered as 2% solution, sc measured after 15 mins by modified tail immersion test; assay type: functional, albino CF1
Rattus norvegicus [28] = assay: Anticonvulsant activity in po dosed Sprague-Dawley rat assessed as protection against maximal electroshock-induced seizures measured after 0.25 to 4 hrs; assay type: functional
Outline: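 Male Sprague-Dawley rats, 100–150 g, dosed orally at 30 mg/kg. Maximal electroshock (60-cycle alternating current) applied at time points after dosing. Scored as animals protected/animals tested.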

Mus musculus [29] = assay: Anesthetic activity in albino CF1 mouse assessed as latency in response to thermal stimuli administered as 1% solution, sc measured after 15 mins by modified tail immersion test; assay type: functional
Outline: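 Male Albino Swiss (CD-1) mice, 6-8 per group, tested at 1% and 2% compound concentration. Tail distal 3 cm immersed in water at 50 ± 0.5 °C 15 min after treatment. Tail-withdrawal latency recorded with a 20 s cutoff. Value is % difference in latency vs vehicle-treated mice. Mean ± SEM, Student's t-test.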

Mus musculus [30] = assay: Anticonvulsant activity in albino CF1 mouse assessed as protection against maximal electroshock-induced seizures at 30 mg/kg, ip after 0.5 hr; assay type: functional, organism-based; set-up: dose 30 mg/kg
Outline: (§5)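 Male albino CF No. 1 mice, 18–25 g. Compound in saline or 0.5% methylcellulose, ip. Seizures elicited by 60-cycle alternating current maximal electroshock. Result expressed as animals protected/animals tested.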

Mus musculus [31] = assay: Neurotoxicity in albino CF1 mouse assessed as minimal motor impairment at 30 mg/kg, ip after 4 hrs by rotorod test; assay type: toxicity, organism-based; set-up: dose 30 mg/kg, route intraperitoneal; conditions: in vivo; outline: as §2
Mus musculus [32] = assay: Anticonvulsant activity in albino CF1 mouse assessed as protection against maximal electroshock-induced seizures at 30 mg/kg, ip after 4 hrs; assay type: functional, organism-based; set-up: dose 30 mg/kg; outline: as §5
Mus musculus [33] = assay: Neurotoxicity in albino CF1 mouse assessed as minimal motor impairment at 30 mg/kg, ip after 0.5 hr by rotorod test; assay type: toxicity, organism-based; set-up: dose 30 mg/kg, route intraperitoneal; conditions: in vivo
Outline: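 Male albino CF No. 1 mice, compound ip in saline or 0.5% methylcellulose. Rotarod: 1-inch knurled rod at 6 rpm. Toxicity is failure to stay on the rod for 1 min on three successive attempts. Expressed as toxic/tested.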

Row | Compound | Activity (Mus musculus [1]) | Activity (Mus musculus [2]) | Activity (Mus musculus [3]) | Activity (Mus musculus [5]) | Activity (Mus musculus [6]) | Activity (Mus musculus [7]) | Activity (Mus musculus [8]) | ED50 (Mus musculus [9]) | Activity (Mus musculus [10]) | ED50 (Mus musculus [11]) | Activity (Mus musculus [12]) | Activity (Rattus norvegicus [13]) | Activity (Rattus norvegicus [14]) | Activity (Mus musculus [15]) | Activity (Rattus norvegicus [16]) | Activity (Mus musculus [17]) | Activity (Rattus norvegicus [18]) | Activity (Rattus norvegicus [19]) | Activity (Mus musculus [20]) | Activity (Rattus norvegicus [21]) | further results
1 | O=C1OCCC1N1CCc2ccccc2C1 (racemic) | inactive | inactive | Non-toxic | inactive | inactive | Non-toxic | Non-toxic | 3.7 mg/kg | inactive | 32.4 mg/kg | Non-toxic |  |  |  |  |  |  |  |  |  | Activity (Mus musculus [4]): Toxic
2 | C/C(Nc1ccccc1)=C1\CCOC1=O | Active | inactive | Non-toxic | inactive | inactive | Toxic | Non-toxic |  | inactive |  | Non-toxic | Non-toxic | Non-toxic | Non-toxic | Non-toxic | Non-toxic | inactive | inactive | Active | inactive | Activity (Rattus norvegicus [22]): Non-toxic; Activity (Mus musculus [23]): inactive; Activity (Rattus norvegicus [24]): inactive; Activity (Rattus norvegicus [25]): inactive; Activity (Rattus norvegicus [26]): Non-toxic
3 | O=C1OCCC1N1CCN(c2cccc(C(F)(F)F)c2)CC1 (racemic) | Active | Active | Non-toxic | inactive | inactive | Toxic | Non-toxic | 0.8 mg/kg | inactive | 1.3 mg/kg | Non-toxic | Non-toxic | Non-toxic |  | Non-toxic |  | inactive | inactive |  | Active | Activity (Rattus norvegicus [22]): Non-toxic; Activity (Mus musculus [27]): 149%; ED50 (Rattus norvegicus [28]): 112 mg/kg; Activity (Rattus norvegicus [24]): inactive; Activity (Mus musculus [29]): 81%; Activity (Rattus norvegicus [25]): Active; Activity (Rattus norvegicus [26]): Toxic
4 | COc1ccc(Cl)cc1N1CCN(C2CCOC2=O)CC1 (racemic) | Active | inactive | Toxic | inactive | inactive | Toxic | Toxic | 19 mg/kg | inactive | 28.1 mg/kg | Toxic |  |  | Toxic |  | Non-toxic |  |  | inactive |  | Activity (Mus musculus [30]): inactive; Activity (Mus musculus [31]): Non-toxic; Activity (Mus musculus [32]): inactive; Activity (Mus musculus [33]): Toxic; Activity (Mus musculus [27]): 29%; Activity (Mus musculus [23]): inactive; Activity (Mus musculus [29]): 12%
